Myeloid diff 2 – compounds promoting myeloid differentiation. ER-HoxA9 myeloid progenitors, lysozyme-GFP differentiation, flow cytometry. calls only at 10 µM. actives 1% (n = 360,000). AID 624256;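 active = normalized GFP-positive differentiation at or above the plate's own cutoff, the solvent-only control mean plus 3 SD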;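 note: cells exposed to compound for four days before flow analysis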
MT1-MMP act inh – blocks activation of human MT1-MMP. P50281. HT1080 RFP-PRO-GFP cells, GFP/RFP ratio fluorescence, overnight; percent of plate control window, DMSO zero. actives 0.061% (n = 360,000). GFP/RFP ratio change, % at 20 µM. AID 651647;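 active = GFP/RFP ratio change of at least 30% with cell ATP level not reduced by more than half and red fluorescence within 50% of control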
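system = RFP-PRO-GFP reporter HT1080 cells | dosing = 20 µM single dose, 1% DMSO | timing = overnight cell settling, then overnight compound exposure, 37 °C, 5% CO2 | read-out basis = GFP/RFP fluorescence ratio | controls = DMSO and RFP-L50D-GFP cell wells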
NRP1-CendR mod – NRP-1/CendR interaction modulation. FAM-RPARPAR peptide binding to NRP-1, fluorescence polarization. inhibition, % at 25 µM. actives 0.85% (n = 360,000);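 active = inhibition or corrected inhibition above about 18%, plus a signal ratio from 0.5 to 1.5, limit read from the data, passing the limit was not always enough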
MIN6 prolif – inducers of beta-cell replication in MIN6 cells | proliferation, % at 10 µM | MIN6 cells proliferation, ATPlite luminescence, 48 h; cells starved in 0.2% serum; 100% = growth in 10% serum | AID 2380 | actives 0.29% (n = 330,000);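 active = compounds whose signal lies at least 3.5 SD above the mean of all wells on their plate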;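 note: 0% = DMSO-treated cells in low-serum medium and 100% = 10% serum control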
SENP1 FRET inh – inhibitors of human SENP1 SUMO protease catalytic domain; inhibition, % at 10 µM; actives 0.21% (n = 360,000); AID 624204; recombinant SENP1 catalytic domain, CyPet-SUMO1-YPet FRET cleavage;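 active = inhibition at least 30% at 10 µM, raw YFP signal under a set limit, fluorescence ratio 0.5 to 1.5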;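 note: 0% = enzyme with DMSO and 100% = no enzyme wells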
Target sequence (Q9P0U3 419-644 limits assumed): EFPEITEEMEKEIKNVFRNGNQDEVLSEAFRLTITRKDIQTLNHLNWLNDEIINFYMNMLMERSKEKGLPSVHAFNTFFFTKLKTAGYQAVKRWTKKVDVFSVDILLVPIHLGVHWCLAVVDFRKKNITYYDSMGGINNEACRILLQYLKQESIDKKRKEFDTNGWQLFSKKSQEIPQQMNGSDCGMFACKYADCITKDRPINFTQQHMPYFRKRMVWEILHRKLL
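Controls: no-enzyme wells low, DMSO-plus-enzyme wells high control. Test system: human recombinant His6-tagged SENP1 catalytic domain enzyme. Reagent: SFCypet-SUMO1-SFYpet FRET protein substrate, 25 nM final. Doses: one dose per compound, 10 µM, 0.5% DMSO. Detection: FRET, CFP and YFP emission. Timing: 50 min reaction at room temperature.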
DAGLB inhibitor – diacylglycerol lipase beta (human) inhibition | Q8NCG7 | HEK293T DAGLB membrane lysate, EnzChek fluorogenic substrate | inhibition, % at 5.17 µM | actives 0.059% (n = 340,000) | AID 504411; in the data active = inhibition above about 34%;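 note: 0% = enzyme with vehicle and 100% = wells lacking enzyme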
* hit, by the source's call; i = inactive; · = no result shown; + = active, no number. Most compounds without a hit are left out; they make up all but 2.4% or so of the library.

SMILES | Myeloid diff 2 | MT1-MMP act inh | NRP1-CendR mod | MIN6 prolif | SENP1 FRET inh | DAGLB inhibitor
CC(C)(C)n1cnc2cc(NS(=O)(=O)c3ccccc3)ccc21 | i | 1 | 23* | -3 | -1 | 2
Cc1ccc2nc(/C(C#N)=C/c3ccc(-c4cccc([N+](=O)[O-])c4)o3)[nH]c2c1 | + | -141 | -133 | · | -26 | -1
Cc1ccc(-c2nc3cc(NC(=O)C(C)C)ccc3o2)cc1C | i | 9 | -24 | -3 | 0 | 2
O=C(COC(=O)c1ccc(S(=O)(=O)N2CCOCC2)cc1)Nc1nc(-c2ccccc2)cs1 | i | 2 | 12 | -3 | 2 | 0
Cc1cc(NC(=O)CCC(=O)N(Cc2ccco2)C2(C(=O)NC3CCCCC3)CCN(C)CC2)no1 | i | -9 | 4 | -3 | 2 | 1
O=S(=O)(Cc1nnnn1-c1ccccc1)c1ccc(F)cc1 | i | -1 | 15 | -4 | -1 | -1
COCCCNC(=S)NNC(=O)c1csc(C)n1 | i | -2 | 12 | 0 | 1 | -4
CC(C)n1ncc2c(C(=O)Nc3ccc(S(N)(=O)=O)cc3)cc(C3CC3)nc21 | i | 4 | 46* | 1 | -3 | 3
Cc1[nH]c2ccccc2c1/C=N/Nc1ccc([N+](=O)[O-])cc1 | + | -114 | -212 | · | 22 | 34
O=C(CN1C(=O)NC2(CCCCC2)C1=O)Nc1cccc(Cl)c1Cl | i | -3 | 11 | -3 | 2 | 3
Nc1ccn(CCCNC2CCN(Cc3ccccc3)CC2)c(=O)n1 | i | 1 | -7 | · | 2 | -2
Cc1oc2ccc(OCC(N)=O)cc2c1C(=O)OC(C)C | i | -2 | 28* | -1 | -4 | 0
CCOC(=O)C1=C(c2ccccc2)NC(N)=NC1c1ccc(OCc2ccc(Cl)cc2)c(OC)c1 (stereo unspecified) | i | -11 | -3 | -7 | -1 | -1
Nc1ncnc2c1ncn2[C@@H]1O[C@H](CNCc2cccc(C#Cc3ccccc3)c2)[C@@H](O)[C@H]1O | i | -6 | -16 | · | 1 | 2
COc1cc(/C=N/S(=O)(=O)CCc2ccccc2)cc(OC)c1O | i | 5 | 39* | 0 | -8 | -1
O=C(NCC1CCCO1)c1cccs1 (stereo unspecified) | + | -3 | -8 | -1 | 3 | -1
Cc1occc1C(=O)N1N=C(C2CC2)CC1(O)C(F)(F)F (stereo unspecified) | i | 5 | 34* | -4 | 2 | -2
Cc1cc(NC(=O)CCC(=O)N(c2cccc(F)c2)C(C(=O)NC2CCCC2)c2ccccc2)no1 (stereo unspecified) | i | -4 | 26* | 0 | -1 | 0
Cc1ccc(NC(=O)C2CCN(C(=O)OC(C)(C)C)CC2)cc1S(=O)(=O)N1CCCCC1 | i | 4 | -6 | 4 | -1 | -1
CCCCCCCN1C(Nc2ccccc2)=NC[C@@H]1CC(C)C | + | 3 | -5 | -8 | 0 | 1
COC(=O)Nc1[nH]ncc1[N+](=O)[O-] | i | 4 | -8 | -1 | 0 | 2
O=C(N/N=C/c1ccncc1)c1cccc(NC(=O)c2ccccc2Cl)c1 | i | -7 | 1 | -2 | 1 | 1
CCN(CC)c1ccc(/C=C/C(=O)C2C(=O)C=C(C)OC2=O)cc1 (stereo unspecified) | + | -19 | 135 | -2 | -30 | -46
Cc1cc(NC2=CC(=O)C(=O)c3ccccc32)no1 | i | 5 | 28* | · | 4 | 0
C[C@H]1CCCCO[C@H](CN(C)C(=O)C2CCCCC2)[C@@H](C)CN([C@@H](C)CO)C(=O)c2cc(NC(=O)NC3CCCCC3)ccc2O1 | i | 5 | 0 | · | 0 | -15
Oc1cc(O)c(CN2CCOCC2)cc1CN1CCOCC1 | i | 3 | 5 | · | 2 | -3
CNC(=O)c1cc(C(=O)c2ccc(C(F)(F)F)cc2F)c[nH]1 | i | 0 | 6 | 1 | 3 | 0
Cc1ccc(S(=O)(=O)CCSc2ccc(C(F)(F)F)cn2)cc1 | i | 1 | 4 | -3 | 0 | ·
CCOC(=O)C1=C(COC(=O)CCNS(=O)(=O)c2ccc(NC(C)=O)cc2)NC(=O)NC1C (stereo unspecified) | i | 1 | 2 | -3 | 2 | 0
